# The source made the active and inactive calls. The rule behind the calls is not given here.
# Tests used:
# [1] = system: Cutibacterium acnes; assay: Antimicrobial activity Propionibacterium acnes ATCC 11827 after 2 days by broth dilution method; assay type: functional
# Outline: (§1)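 Serial twofold dilutions in DMF; 30 µl of each added to 3 ml NYG broth (0.8% nutrient broth, 0.5% yeast extract, 0.1% glucose), then inoculated with 30 µl of a two-day-old culture. Incubated 2 days at 37°; growth read as turbidity (OD 660 nm). MIC is the lowest concentration giving complete growth inhibition, determined at least twice.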
# [2] = system: Cutibacterium acnes; assay: Antimicrobial activity Propionibacterium acnes ATCC 11827 up to 200 ug/ml after 2 days by broth dilution method; assay type: functional, organism-based; outline: as §1
# [3] = system: Cutibacterium acnes; assay: Antimicrobial activity Propionibacterium acnes ATCC 11827 after 2 days by twofold dilution method in presence of 1000 units of lipase; assay type: functional; details: ATCC 11827, 48 h
# [4] = system: Cutibacterium acnes; assay: Antimicrobial activity Propionibacterium acnes ATCC 11827 at 1.56 ug/ml after 3 days by time-kill curve method; assay type: functional, organism-based
# Outline: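 P. acnes ATCC 11827, from a two-day-old culture, was inoculated into NYG broth (0.8% nutrient broth, 0.5% yeast extract, 0.1% glucose) containing the compound predissolved in DMF. Initial inoculum was 1 × 10^6 to 5 × 10^6 CFU/ml. Viable counts were taken at 8, 24 and 48 h from serial 10-fold dilutions on Actinomyces agar, incubated anaerobically at 37° for 3 days.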
# [5] = system: Cutibacterium acnes; assay: Antimicrobial activity at lag growth phase of Propionibacterium acnes ATCC 11827 assessed as log units reduction in CFU/ml at 25 ug/ml after 48 hrs by time-kill curve method; assay type: functional
# Outline: (§2)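 A 30 µl aliquot of two-day-old culture went into 3 ml NYG broth (initial inoculum 1 × 10^6 to 5 × 10^6 CFU/ml). Compound, dissolved in DMF, was added at set times after incubation began. Viable counts were taken 24 and 48 h after addition from serial 10-fold dilutions plated on Actinomyces agar, incubated anaerobically 3 days at 37°.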
# [6] = system: Cutibacterium acnes; assay: Antimicrobial activity at exponential growth phase of Propionibacterium acnes ATCC 11827 assessed as log units reduction in CFU/ml at 25 ug/ml after 48 hrs by time-kill curve method; assay type: functional, organism-based; outline: as §2
# [7] = system: Cutibacterium acnes; assay: Antimicrobial activity at exponential growth phase of Propionibacterium acnes ATCC 11827 assessed as log units reduction in CFU/ml at 6.25 ug/ml after 48 hrs by time-kill curve method; assay type: functional, organism-based
# Outline: (§3)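 Growth-phase time-kill: P. acnes ATCC 11827 was grown in NYG broth from a 1 × 10^6 to 5 × 10^6 CFU/ml inoculum. The compound (DMF stock) was added after 0, 8 or 32 h of incubation. Viable counts were taken 24 and 48 h after addition by serial 10-fold dilution plating on Actinomyces agar, incubated anaerobically at 37° for 3 days. Reduction is expressed as log CFU/ml.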
# [8] = system: Cutibacterium acnes; assay: Antimicrobial activity at exponential growth phase of Propionibacterium acnes ATCC 11827 assessed as log units reduction in CFU/ml at 1.56 ug/ml after 48 hrs by time-kill curve method; assay type: functional, organism-based; outline: as §3
# [9] = Cutibacterium acnes, ATCC 11827, 48 h, read-out: MIC
# [10] = Cutibacterium acnes, ATCC 11827, 48 h
SMILES,"MIC [1, 9] [µg/mL]",also measured
CCCCCCCCO [OCTANOL],200,
CC1=CCC2CC1C2(C)C (stereo not drawn) [ALPHA-PINENE],25,
CCCCCCCCC(C)O (centres undefined) [DECAN-2-OL],100,
CCCCCCCCCCCCCCCOC(=O)CCCCCCCCCCC [PENTADECANYLDODECANOATE],,Activity [2]: inactive; MIC [3]: 1.56 µg/mL
CCCCCCCCCCCCC(C)O (centres undefined),3.13,
CCCCCCCCCCCCCCCCCCO [CETOSTEARYL ALCOHOL],> 800,
C=CCc1ccc(OC)c(OC)c1 [METHYLEUGENOL],200,
C/C=C/c1ccc2c(c1)OCO2 [ISOSAFROLE],200,
C=C1CCC2CC1C2(C)C (stereo not drawn) [BETA-PINENE],100,
CCCCCCCCCCCCc1cccc(O)c1C(=O)O,0.39,
CC(C)=CCC/C(C)=C/[C@H](O)C/C(C)=C/CC/C(C)=C/CO [CRINITOL],25,
CC(C)C1=CC2=CC[C@@H]3[C@](C)(CCC[C@@]3(C)C(=O)O)[C@H]2CC1 [ABIETIC ACID],25,
CCCCCCCO [1-HEPTANOL],400,"MBC [1, 10]: 800 µg/mL"
CCCCCCCCCCCCCCCO,0.78,"MBC [1, 10]: 1.56 µg/mL; Activity [4]: Active; Activity [5]: >2; Activity [6]: Active; Activity [7]: inactive; Activity [8]: inactive"
CC(C)c1cccc(=O)c(O)c1 [HINOKITIOL],12.5,
CC1(C)C2CCC1(C)C(O)C2 (centres undefined) [BORNEOL],200,
C=CCc1ccc2c(c1)OCO2 [SAFROLE],50,
CCCCCc1cccc(O)c1C(=O)O,100,
CCCCCCCCCO [NONANOL],100,"MBC [1, 10]: 200 µg/mL"
C=CC(C)(O)CC/C=C(\C)CCC=C(C)C (centres undefined) [NEROLIDOL],25,
CCCCCC/C=C\CCCCCCCc1cccc(O)c1C(=O)O [GINGKOLIC ACID],0.78,
CCCCCCCCc1cccc(O)c1C(=O)O,3.13,
CCCCCCCC(C)O (centres undefined) [2-NONANOL],400,
C/C1=C\CC/C(C)=C/CC(C)(C)/C=C/C1 [ALPHA-HUMULONE],3.13,
CC1=C[C@@H]2C(=C(C)CC[C@H]2C(C)C)CC1 [(+)-DELTA-CADINENE],3.13,
CCCCCCCCCCCCCCCCCCCCO [1-EICOSANOL],> 800,

SMILES,"MIC [1, 9] [µg/mL]",also measured
CCCCCCCCCCC(C)O (centres undefined),12.5,
CC1=CCC(=C(C)C)CC1 [TERPINOLENE],50,
CCCCCCCCCCCCCCC(C)O (centres undefined),0.78,
CCCC(O)CC (centres undefined) [HEXAN-3-OL],> 800,
C=C1[C@H]2CC[C@H](C2)C1(C)C,25,
CC1=CC[C@@H](C(C)(C)O)CC1 [ALPHA-TERPINEOL],100,
CC(C)=CCC/C(C)=C/CC/C(C)=C/CO [FARNESOL],6.25,
CC1=CCC(O)(C(C)C)CC1 (centres undefined) [TERPINEOL],800,
CC1(C)CCC[C@]2(C)[C@@H](C=O)C(C=O)=CC[C@@H]12 [POLYGODIAL],25,
CCCCCCCCCCCCCCCCC(C)O (centres undefined),> 800,
CCCCC(C)O (centres undefined) [2-HEXANOL],800,
CC(C)=CCC/C(C)=C/CO [GERANIOL],400,
CC(C)c1c(O)ccc2c1CC[C@H]1C(C)(C)CCC[C@]21C [TOTAROL],0.39,
c1ccc2[nH]ccc2c1 [INDOLE],200,
CCCCC(O)CC (centres undefined) [3-HEPTANOL],800,
CCCCCCCCCCCCCCCc1cccc(O)c1C(=O)O [ANACARDIC ACID],0.78,MIC [1]: 0.78 µg/mL
CCCCCCCCCCCCO [DODECANOL],3.13,"MBC [1, 10]: 6.25 µg/mL"
CC(C)c1oc(=O)cc2c1[C@@H](O)[C@H]1OC(=O)[C@@]3(C)[C@@H](O)[C@H]4O[C@H]4[C@@]2(C)[C@@H]13 [NAGILACTONE C],> 800,
CC12CCC(CC1=O)C2(C)C (centres undefined) [CAMPHOR],200,
CCCCCCC(O)CC (centres undefined),200,
CCCCCCC(C)O (centres undefined),800,
CC1=CCC2C(C1)C2(C)C (centres undefined) [CARENE],50,
CCCCCCO [1-HEXANOL],> 800,
Cn1c(=O)c2c(ncn2C)n(C)c1=O [CAFFEINE],> 400,
C/C=C/c1cc(OC)c(OC)cc1OC [TRANS-ASARONE],100,
CCCCCCCCCCCO [UNDECANOL],12.5,"MBC [1, 10]: 25 µg/mL"

SMILES,"MIC [1, 9] [µg/mL]",also measured
C=C1CC/C=C(\C)CC[C@@H]2[C@@H]1CC2(C)C [BETA-CARYOPHYLLENE],6.25,
CC(C)CCC[C@@H](C)[C@H]1CC[C@H]2[C@@H]3CC=C4C[C@@H](O)CC[C@]4(C)[C@H]3CC[C@]12C [CHOLESTEROL],> 800,
CC(C)[C@H]1OC(=O)C=C2C13O[C@@H]3[C@H]1OC(=O)[C@@]3(C)[C@@H](O)CC[C@@]2(C)[C@@H]13 (some centres undefined) [NAGILACTONE E],> 800,
CCC/C=C\C/C=C\CCCCCCCc1cccc(O)c1C(=O)O,0.78,
CCCCCCCCCCCCCCCCCCCCc1cccc(O)c1C(=O)O,> 800,
CCCCCCCCCCCCCCCCCO,> 800,
C/C=C/c1ccc(OC)cc1 [ANETHOLE],100,
Cc1cccc(O)c1C(=O)O,200,
C=CC/C=C\C/C=C\CCCCCCCc1cccc(O)c1C(=O)O [ANACARDIC ACID],0.78,
CCCCCCCCCCCCCCCCO [CETYL ALCOHOL],0.78,"MBC [1, 10]: 1.56 µg/mL"
CCCCCC(O)CC (centres undefined) [3-OCTANOL],400,
CC[C@H](CC[C@@H](C)[C@H]1CC[C@H]2[C@@H]3CC=C4C[C@@H](O)CC[C@]4(C)[C@H]3CC[C@]12C)C(C)C [BETA-SITOSTEROL],> 800,
CCCCCC(C)O (centres undefined) [2-HEPTANOL],800,
CCCCCCCCCCCCCO [TRIDECAN-1-OL],1.56,"MBC [1, 10]: 3.13 µg/mL"
C=C1[C@H]2CC[C@@H]3[C@H]2C(C)(C)CCC[C@]13C [LONGIFORENE],6.25,
CCCCCCCCCCCCCCO [MYRISTYL ALCOHOL],1.56,"MBC [1, 10]: 1.56 µg/mL"
CC1CCC(C(C)C)C(O)C1 (centres undefined) [MENTHOL],400,
C=C1[C@@H]2CC[C@@H](C2)C1(C)C [(-)-CAMPHENE],25,
Cc1ccc(C(C)C)c(O)c1 [THYMOL],200,
C=C(C)[C@H]1CC=C(C)CC1 [D-LIMONENE],50,
O=C(O)c1ccccc1O [SALICYLIC ACID],400,
CCCCCCCCCCO [DECANOL],25,"MBC [1, 10]: 50 µg/mL"
C=CCc1ccc(O)c(OC)c1 [EUGENOL],50,
C=CC(C)(O)CCC=C(C)C (centres undefined) [LINALOOL],200,
CCCCCCCCCCc1cccc(O)c1C(=O)O,1.56,
CCCCCCCCCCCC(=O)O [DODECANOATE],50,

# — ChEMBL document CHEMBL1149024, “Naturally occurring antiacne agents” (1994)
